This note sets out measurements from ChEMBL document CHEMBL1158444 (J Med Chem, 2009).

Structures are written as SMILES. Activity calls are given as the source filed them. The calls are words filed in the database; no cut-off is given here.

Data set [1] concerns the target Metabotropic glutamate receptor 4 (Rattus norvegicus, UniProt P31423). Description: Activity at rat mGluR4 receptor expressed in HEK293 cells assessed as effect on thallium flux.
Data set [2] deals with T1, Metabotropic glutamate receptor 4 (Homo sapiens, UniProt Q14833). Description: Activity at human mGluR4 receptor expressed in CHO cells assessed as effect on calcium mobilization. It counts as functional, cell-based. (A change in cytosolic calcium serves as a functional read-out for many receptors and channels.)
Data set [3] deals with Metabotropic glutamate receptor 4 (Rattus norvegicus) (UniProt P31423). Nature of the data set: Activity at rat mGluR4 receptor expressed in HEK293 cells assessed as effect on thallium flux relative to glutamate. Type of data set: cell-based.
Sequence of Metabotropic glutamate receptor 4 (Rattus norvegicus) (P31423 whole entry): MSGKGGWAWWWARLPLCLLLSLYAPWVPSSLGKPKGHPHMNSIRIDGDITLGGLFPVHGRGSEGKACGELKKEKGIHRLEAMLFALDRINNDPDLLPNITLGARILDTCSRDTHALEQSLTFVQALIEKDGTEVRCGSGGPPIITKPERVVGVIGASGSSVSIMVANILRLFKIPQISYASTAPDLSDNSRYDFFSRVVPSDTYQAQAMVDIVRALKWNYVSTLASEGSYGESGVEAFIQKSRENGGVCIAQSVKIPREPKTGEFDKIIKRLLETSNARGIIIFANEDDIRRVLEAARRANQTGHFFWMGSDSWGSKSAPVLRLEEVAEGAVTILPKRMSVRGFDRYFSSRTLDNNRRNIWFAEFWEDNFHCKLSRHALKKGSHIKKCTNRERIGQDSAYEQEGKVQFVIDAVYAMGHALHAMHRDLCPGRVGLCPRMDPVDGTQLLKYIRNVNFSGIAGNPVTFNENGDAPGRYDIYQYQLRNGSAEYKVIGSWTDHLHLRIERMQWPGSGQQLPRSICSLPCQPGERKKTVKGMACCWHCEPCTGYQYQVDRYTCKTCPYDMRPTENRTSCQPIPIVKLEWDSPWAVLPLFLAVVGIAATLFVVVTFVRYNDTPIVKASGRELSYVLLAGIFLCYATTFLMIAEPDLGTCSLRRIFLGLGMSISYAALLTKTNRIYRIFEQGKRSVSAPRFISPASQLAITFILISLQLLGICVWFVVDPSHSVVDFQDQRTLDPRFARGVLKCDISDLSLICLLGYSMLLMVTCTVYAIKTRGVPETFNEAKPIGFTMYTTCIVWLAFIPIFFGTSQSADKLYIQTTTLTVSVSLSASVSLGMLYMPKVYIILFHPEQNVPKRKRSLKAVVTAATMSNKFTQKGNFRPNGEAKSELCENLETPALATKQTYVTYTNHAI
The nature of data set [4]: Metabolic stability in human liver microsomes after 1 hr. It counts as ADME, Microsome. The note with it: read-out: Stability. For orientation: Microsomes from liver hold many membrane-bound enzymes, among them those of drug oxidation.
Data set [5] has as its system Plasma. Description: Fraction unbound in rat plasma by at […]. Type of data set: ADME, cell-free.
Data set [6] deals with T1, Metabotropic glutamate receptor 4. Nature of the data set: Activity at human mGluR4 receptor expressed in CHO cells assessed as effect on calcium mobilization relative to glutamate. It counts as functional, cell-based.
Data set [7] is described as follows: Metabolic stability in rat liver microsomes after 1 hr. Type of data set: ADME, Microsome. Conditions: read-out: Stability.
For data set [8], the system named is Plasma. Description: Fraction unbound in human plasma by at […]. Type of data set: ADME, cell-free.
Data set [9] has as its system Plasma. Nature of the data set: Half life in Sprague-Dawley rat plasma at 10 mg/kg, ip. It counts as ADME, organism-based. More on the design: dose 10 mg/kg, route intraperitoneal. Conditions: in vivo. An outline of the steps:
(§1)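 Rats dosed intraperitoneally at 10mg/kg with the hydrochloride salt, given as an aqueous microsuspension containing 10% tween 80. Compound levels in brain and plasma were measured at 0.5, 1 and 8 h after administration.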

Data set [10] can be described thus: Cmax in Sprague-Dawley rat brain at 10 mg/kg, ip. Set-up: dose 10 mg/kg, route intraperitoneal. Type of data set: ADME, organism-based. An outline of the steps:
as §1

Data set [11] deals with Metabotropic glutamate receptor 8 (Homo sapiens) (UniProt O00222). Nature of the data set: Activity at human mGluR8 assessed as fold shifting of glutamate-induced response to left.
The test system of data set [12] is Plasma. Description: Cmax in Sprague-Dawley rat plasma at 10 mg/kg, ip. Type of data set: ADME, organism-based. More on the design: dose 10 mg/kg, route intraperitoneal. The note with it: in vivo.
Data set [13] has as its system Brain. Description: Half life in Sprague-Dawley rat brain at 10 mg/kg, ip. It counts as ADME, organism-based. More on the design: dose 10 mg/kg, route intraperitoneal. Conditions: in vivo. An outline of the steps: as §1
Data set [14] has as its system Plasma. Description: AUC in Sprague-Dawley rat plasma at 10 mg/kg, ip. It counts as ADME, organism-based. Set-up: dose 10 mg/kg, route intraperitoneal. Conditions: in vivo.
Data set [15] concerns the target T1, Metabotropic glutamate receptor 4. Description: Activity at human mGluR4 expressed in CHO cells coexpressing Gqi5 protein assessed as fold shifting of glutamate-induced response to left at 30 uM. Type of data set: cell-based.
For data set [16], the target named is Metabotropic glutamate receptor 5 (Homo sapiens) (UniProt P41594). Nature of the data set: Activity at human mGluR5.
Sequence of Metabotropic glutamate receptor 5 (Homo sapiens) (P41594 21-1212 limits assumed): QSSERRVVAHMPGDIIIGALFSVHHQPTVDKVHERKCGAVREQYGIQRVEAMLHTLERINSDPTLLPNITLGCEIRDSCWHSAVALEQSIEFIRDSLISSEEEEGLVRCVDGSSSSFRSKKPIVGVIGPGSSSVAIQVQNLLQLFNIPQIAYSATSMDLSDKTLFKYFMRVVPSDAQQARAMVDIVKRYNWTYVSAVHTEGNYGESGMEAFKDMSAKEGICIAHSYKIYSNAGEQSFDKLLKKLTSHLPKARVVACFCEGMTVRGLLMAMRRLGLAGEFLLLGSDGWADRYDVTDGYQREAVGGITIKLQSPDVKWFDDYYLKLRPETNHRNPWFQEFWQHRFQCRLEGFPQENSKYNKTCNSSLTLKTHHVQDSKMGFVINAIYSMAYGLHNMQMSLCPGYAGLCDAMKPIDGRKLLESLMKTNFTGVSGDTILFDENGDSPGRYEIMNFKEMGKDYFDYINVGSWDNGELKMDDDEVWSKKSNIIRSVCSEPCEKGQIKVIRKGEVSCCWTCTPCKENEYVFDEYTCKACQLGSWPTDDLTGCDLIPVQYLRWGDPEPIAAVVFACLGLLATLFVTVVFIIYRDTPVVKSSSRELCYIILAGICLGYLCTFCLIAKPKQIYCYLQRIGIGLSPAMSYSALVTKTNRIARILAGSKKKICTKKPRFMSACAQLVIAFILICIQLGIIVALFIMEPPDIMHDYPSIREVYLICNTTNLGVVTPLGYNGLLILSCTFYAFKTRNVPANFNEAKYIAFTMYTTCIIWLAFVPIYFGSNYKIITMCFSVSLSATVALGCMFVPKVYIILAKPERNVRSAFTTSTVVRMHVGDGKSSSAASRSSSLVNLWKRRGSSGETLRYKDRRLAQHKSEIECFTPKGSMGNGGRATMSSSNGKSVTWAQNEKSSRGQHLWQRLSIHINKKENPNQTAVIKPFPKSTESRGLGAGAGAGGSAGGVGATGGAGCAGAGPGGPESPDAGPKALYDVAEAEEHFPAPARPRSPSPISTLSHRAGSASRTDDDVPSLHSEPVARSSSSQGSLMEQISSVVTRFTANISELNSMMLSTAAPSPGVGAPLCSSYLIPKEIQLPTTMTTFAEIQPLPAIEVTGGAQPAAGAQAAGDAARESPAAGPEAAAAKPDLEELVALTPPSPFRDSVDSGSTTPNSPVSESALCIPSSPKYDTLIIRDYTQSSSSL
Data set [17] in a line: Apparent oral clearance in Sprague-Dawley rat at 10 mg/kg, ip. Set-up: dose 10 mg/kg. Type of data set: ADME, organism-based. Conditions: in vivo. An outline of the steps:
as §1

The target in data set [18] is Metabotropic glutamate receptor 2 (Homo sapiens) (UniProt Q14416). Description: Activity at human mGluR2.
Sequence of Metabotropic glutamate receptor 2 (Homo sapiens) (Q14416 19-872 limits assumed): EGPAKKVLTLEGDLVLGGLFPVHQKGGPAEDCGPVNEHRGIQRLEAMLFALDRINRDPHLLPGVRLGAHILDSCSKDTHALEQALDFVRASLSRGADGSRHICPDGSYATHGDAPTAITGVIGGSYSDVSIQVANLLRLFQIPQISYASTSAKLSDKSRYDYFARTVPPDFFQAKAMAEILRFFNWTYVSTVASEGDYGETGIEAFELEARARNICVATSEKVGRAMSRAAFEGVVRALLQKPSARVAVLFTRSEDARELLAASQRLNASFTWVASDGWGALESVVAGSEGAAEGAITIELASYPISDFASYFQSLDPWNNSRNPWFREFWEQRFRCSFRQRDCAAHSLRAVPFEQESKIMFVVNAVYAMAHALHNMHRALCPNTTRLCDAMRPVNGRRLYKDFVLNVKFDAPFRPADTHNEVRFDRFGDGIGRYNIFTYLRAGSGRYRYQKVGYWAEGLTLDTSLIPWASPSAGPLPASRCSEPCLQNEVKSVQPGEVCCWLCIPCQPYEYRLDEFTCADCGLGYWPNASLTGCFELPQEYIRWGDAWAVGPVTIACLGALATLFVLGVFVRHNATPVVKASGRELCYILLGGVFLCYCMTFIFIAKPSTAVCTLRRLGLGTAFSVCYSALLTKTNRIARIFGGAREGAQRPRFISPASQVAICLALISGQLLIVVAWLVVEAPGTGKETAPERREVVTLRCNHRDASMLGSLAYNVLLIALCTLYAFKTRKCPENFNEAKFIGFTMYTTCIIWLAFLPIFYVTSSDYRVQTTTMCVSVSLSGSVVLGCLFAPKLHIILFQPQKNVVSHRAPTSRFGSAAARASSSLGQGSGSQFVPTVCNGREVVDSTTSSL
Data set [19] addresses Metabotropic glutamate receptor 1 (Homo sapiens) (UniProt Q13255). Description: Activity at human mGluR1.
Data set [20] has as its target Metabotropic glutamate receptor 3 (Homo sapiens) (UniProt Q14832). Description: Activity at human mGluR3.
Data set [21] concerns the target Metabotropic glutamate receptor 7 (Homo sapiens) (UniProt Q14831). Nature of the data set: Activity at human mGluR7.
Data set [22] is described as follows: AUC in Sprague-Dawley rat brain at 10 mg/kg, ip. Type of data set: ADME, organism-based. More on the design: dose 10 mg/kg, route intraperitoneal. An outline of the steps: as §1
The target of data set [23] is Metabotropic glutamate receptor 4 (Rattus norvegicus) (UniProt P31423). Nature of the data set: Activity at rat mGluR4 expressed in HEK293 cells coexpressing Gqi5 protein assessed as fold shifting of glutamate-induced response to left at 30 uM. It counts as cell-based.

Sequence of Metabotropic glutamate receptor 7 (Homo sapiens) (Q14831 whole entry): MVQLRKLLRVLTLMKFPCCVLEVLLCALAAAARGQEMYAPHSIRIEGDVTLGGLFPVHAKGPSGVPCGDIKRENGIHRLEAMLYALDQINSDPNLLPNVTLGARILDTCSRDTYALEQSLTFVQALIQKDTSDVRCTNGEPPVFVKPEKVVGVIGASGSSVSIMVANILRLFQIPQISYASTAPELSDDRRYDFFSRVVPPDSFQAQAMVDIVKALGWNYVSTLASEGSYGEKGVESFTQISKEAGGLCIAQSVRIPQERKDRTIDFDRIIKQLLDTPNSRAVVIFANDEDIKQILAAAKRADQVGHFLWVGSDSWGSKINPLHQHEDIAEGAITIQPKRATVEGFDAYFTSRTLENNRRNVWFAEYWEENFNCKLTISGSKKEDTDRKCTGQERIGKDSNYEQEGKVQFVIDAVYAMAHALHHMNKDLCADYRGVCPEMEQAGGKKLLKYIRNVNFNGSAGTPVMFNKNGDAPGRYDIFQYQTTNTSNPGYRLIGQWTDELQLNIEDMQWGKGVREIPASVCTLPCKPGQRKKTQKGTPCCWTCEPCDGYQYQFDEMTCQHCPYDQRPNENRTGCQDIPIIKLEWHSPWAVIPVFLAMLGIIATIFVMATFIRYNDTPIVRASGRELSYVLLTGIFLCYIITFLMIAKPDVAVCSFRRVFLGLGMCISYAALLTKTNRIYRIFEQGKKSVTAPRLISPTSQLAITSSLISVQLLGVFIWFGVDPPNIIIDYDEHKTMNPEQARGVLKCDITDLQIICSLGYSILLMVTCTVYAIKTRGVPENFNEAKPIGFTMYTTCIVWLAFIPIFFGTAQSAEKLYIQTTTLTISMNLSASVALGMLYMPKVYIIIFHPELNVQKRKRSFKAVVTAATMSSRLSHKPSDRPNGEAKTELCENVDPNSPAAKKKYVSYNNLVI
Sequence of Metabotropic glutamate receptor 3 (Homo sapiens) (Q14832 23-879 limits assumed): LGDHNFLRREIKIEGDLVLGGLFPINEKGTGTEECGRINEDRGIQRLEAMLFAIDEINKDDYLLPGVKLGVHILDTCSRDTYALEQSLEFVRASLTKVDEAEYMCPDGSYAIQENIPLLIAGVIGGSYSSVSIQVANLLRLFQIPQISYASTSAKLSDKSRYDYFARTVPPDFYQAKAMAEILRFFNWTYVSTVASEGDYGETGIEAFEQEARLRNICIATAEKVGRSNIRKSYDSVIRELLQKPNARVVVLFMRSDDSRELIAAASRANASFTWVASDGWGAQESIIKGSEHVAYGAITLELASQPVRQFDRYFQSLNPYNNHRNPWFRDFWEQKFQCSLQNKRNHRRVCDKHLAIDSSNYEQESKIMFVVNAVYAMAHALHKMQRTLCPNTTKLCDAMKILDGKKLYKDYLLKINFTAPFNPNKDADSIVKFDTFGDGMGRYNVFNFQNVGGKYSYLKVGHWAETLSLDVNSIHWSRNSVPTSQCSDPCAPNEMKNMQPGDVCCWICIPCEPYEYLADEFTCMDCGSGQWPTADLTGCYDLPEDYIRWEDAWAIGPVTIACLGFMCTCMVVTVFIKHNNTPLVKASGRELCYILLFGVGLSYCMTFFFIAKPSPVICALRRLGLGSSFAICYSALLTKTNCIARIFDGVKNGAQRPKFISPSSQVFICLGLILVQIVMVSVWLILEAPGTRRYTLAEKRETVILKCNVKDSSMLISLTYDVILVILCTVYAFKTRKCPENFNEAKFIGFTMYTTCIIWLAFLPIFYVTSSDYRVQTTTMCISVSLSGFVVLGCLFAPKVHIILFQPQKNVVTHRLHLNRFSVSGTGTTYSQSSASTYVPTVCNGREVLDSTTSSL
Sequence of Metabotropic glutamate receptor 4 (Rattus norvegicus, UniProt P31423) (P31423 whole entry): as the sequence (P31423 whole entry) above

Broadly, the EC50 is the concentration needed to bring the measured effect to its halfway point. Consider `COc1cc(NC(=O)c2ccccn2)ncn1`, for which the EC50 in data set [1] and in [2] was above 10000 nM throughout.
As to `O=C(Nc1ccc(Cl)c(Cl)c1)c1cc2ccccc2o1`, the EC50 in [2] is above 10000 nM.
By Emax is commonly meant the greatest response seen or fitted, relative to the assay's reference. Turning to `O=C(Nc1cccc(C(F)(F)F)c1)c1ccccn1`, the Emax in [3] came out at 81%; in [6], 150%. For the same compound, the remaining at 1 h in [4] turned out to be 26%; in data set [7], 19%. Further, the Fu is 2.9% in data set [5] and 1.3% in data set [8].
The Cmax is the maximum level reached in the sampled fluid or tissue. The term AUC denotes concentration integrated over time. The CL/F is clearance divided by bioavailability, as obtained after extravascular dosing. Turning to `COc1cc(NC(=O)c2ccccn2)ccc1Cl`, the t1/2 in [9] was 114 min; in data set [13] it was 9 min. Besides, the figures for the Cmax in [10] and in data set [12] were 1580 ng/mL and 154 ng/mL, respectively. Also, the Emax in [3] was 109%; in data set [6] it was 182%. For the same compound, the values for the remaining at 1 h in [4] and in [7] were 5.3% and 1.8%, respectively. In addition, the fold change (FC) in [11] is 2.7; in [15] it was 28.1; in [23], 35.3. For the same compound, the Fu is given as 2.4% in data set [5] and 2.2% in data set [8]. Moreover, the AUC was 173 ng·h/mL in data set [14] and 705 ng·h/mL in data set [22]. In data set [16], this compound yielded an Activity of 5.1 µM. In data set [17], the CL/F came out at 894 mL/min/kg. Further, the result in data set [18], in [19], in [20] and in data set [21] was inactive.
For the compound `O=C(Nc1ccc(F)c(C(F)(F)F)c1)c1ccccn1`, the EC50 in data set [1] stood at 1000 nM; in data set [2], 1500 nM. Moreover, the Emax is 42% in data set [3] and 54% in [6]. The fold change (FC) in [15] came out at 2.1; in data set [23] it was 2.7.
As for `O=C(Nc1ccc(Cl)c(Cl)c1)C1CCCCC1`, the EC50 in data set [2] is above 10000 nM.
Consider `O=C(Nc1ccc(Cl)c(Cl)c1)c1ccccn1`, for which the Emax in data set [6] amounted to 80%. Further, in data set [2], the EC50 is 1400 nM.
Consider `COc1ccc(NC(=O)c2ccccn2)cc1OC`, for which the results for the EC50 in data set [1] and in [2] were 2400 nM and above 5000 nM, respectively. Further, the Emax in data set [3] was 102%; in data set [6], 164%.
On to `O=C(Nc1cccc(OC(F)F)c1)c1ccccn1`, for which the t1/2 in [9] is 15.6 min; in data set [13], 23.4 min. For the same compound, the Cmax worked out at 1680 ng/mL in [10] and 188 ng/mL in data set [12]. Besides, the Emax in data set [3] turned out to be 113%; in [6], 235%. Besides, the remaining at 1 h in data set [4] was 2.4%; in data set [7], 1.4%. For the same compound, the values for the Fu in data set [5] and in data set [8] were 5.8% and 4%, respectively. Also, the AUC in data set [14] was found to be 99 ng·h/mL; in [22], 976 ng·h/mL. In addition, in data set [16], the Activity was above 10 µM. Also, the CL/F in [17] was found to be 1420 mL/min/kg. Also, the outcome in data set [18], in data set [19], in data set [20] and in [21] was inactive.
As for `O=C(Nc1ccc(Cl)c(Cl)c1)c1ccccc1`, in [2], the EC50 was above 10000 nM.
On to `N#Cc1ccc(NC(=O)c2ccccn2)cc1C(F)(F)F`, for which the EC50 in data set [1] and in [2] was above 10000 nM throughout.
For `O=C(Nc1ccc(Cl)c(Cl)c1)c1ccc(-c2ccccc2)o1`, the EC50 in [2] was above 10000 nM.
On to `O=C(Nc1ccc(Cl)c(Cl)c1)c1ccncn1`, for which the Emax in data set [6] was determined as 83%. Moreover, the EC50 in data set [2] was determined as 2800 nM.
On to `O=C(Nc1cccc(Cl)c1)c1ccco1`, for which the fold change (FC) in data set [15] was 5. The EC50 in [2] is above 5000 nM.
For the compound `COc1nc(NC(=O)c2ccccn2)ccc1Cl`, the Emax in [6] amounted to 95%. Besides, the EC50 in data set [2] was above 5000 nM.
With `COc1cc(NC(=O)c2ccccn2)ccc1C`, the EC50 in [1] turned out to be 210 nM; in data set [2] it was 560 nM. The Emax worked out at 121% in data set [3] and 178% in data set [6]. For the same compound, the fold change (FC) in data set [15] came out at 16.8; in data set [23], 35.3.
On to `O=C(Nc1ccc(Cl)c(C(F)(F)F)c1)c1ccccn1`, for which the figures for the EC50 in data set [1] and in data set [2] were 1700 nM and 2100 nM, respectively. For the same compound, the Emax in data set [3] was 41%; in data set [6], 47%. For the same compound, the results for the fold change (FC) in [15] and in data set [23] were 1.8 and 2.1, respectively.
`O=C(Nc1ccccc1)[C@]12C[C@H]1/C(=N\O)c1ccccc1O2`: the EC50 in data set [1] came to 2030 nM. For the same compound, the values for the Emax in data set [3] and in data set [6] were 88% and 251%, respectively. The fold change (FC) in [23] was found to be 8.8.
Consider `O=C(Nc1ccc(Cl)c(Cl)c1)c1ccc(Br)o1`, for which, in data set [6], the Emax is 62%. In addition, in [2], the EC50 worked out at 4100 nM.
For the compound `Cc1cc(NC(=O)c2ccco2)ccc1Br`, the fold change (FC) in data set [15] turned out to be 4.3. Besides, the EC50 in [2] is above 5000 nM.
On to `O=C(Nc1cccc(OC(F)(F)F)c1)c1ccccn1`, for which the Emax was found to be 75% in data set [3] and 132% in data set [6]. Besides, the remaining at 1 h in data set [4] amounted to 22%; in [7] it was 20%. Moreover, the Fu in [5] came out at 1.6%; in data set [8], 0.8%.
Turning to `Cn1cccc1C(=O)Nc1ccc(Cl)c(Cl)c1`, the EC50 in [2] is above 10000 nM.
Regarding `COc1cc(NC(=O)c2ccccn2)ccc1F`, the EC50 in data set [1] stood at 370 nM; in data set [2], 780 nM. Further, the Emax turned out to be 107% in data set [3] and 207% in data set [6]. The remaining at 1 h in data set [4] turned out to be 3%; in [7], 6.3%. In addition, the outcome in [11], in [16], in data set [18], in [19], in data set [20] and in data set [21] was inactive. Also, the Fu in [5] is given as 6.5%; in data set [8], 5.1%. In addition, the fold change (FC) in data set [15] was 17.5; in data set [23] it was 26.7.
For the compound `O=C(Nc1cccc(C(F)(F)F)n1)c1ccccn1`, the EC50 in data set [1] and in [2] was above 10000 nM in each case.
With `O=C(Nc1cccc(Cl)c1)c1ccccn1`, the results for the EC50 in [1] and in [2] were 290 nM and 1100 nM, respectively. Also, the maximal effect (Emax) in data set [3] stood at 124%; in data set [6] it was 227%. In addition, the fold change (FC) came to 18.1 in data set [15] and 31.4 in [23].
As to `COc1ccc(NC(=O)c2ccccn2)cc1Cl`, the EC50 in [1] is 740 nM; in data set [2], 1100 nM. The results for the Emax in data set [3] and in data set [6] were 108% and 161%, respectively. Further, the results for the fold change (FC) in data set [15] and in data set [23] were 7.2 and 12, respectively.
For `O=C(Nc1ccc(Cl)c(Cl)c1)c1cnccn1`, in data set [2], the EC50 was above 10000 nM.
Still for that read-out and setting: to `O=C(Nc1ccc(Cl)c(Cl)c1)c1ccno1` belongs above 10000 nM; to `O=C(Nc1ccc(Cl)c(Cl)c1)c1ccsc1`, above 10000 nM.
`O=C(Nc1ccc(Cl)c(Cl)c1)c1ccco1`: the Emax in data set [6] was 135%. In [2], the EC50 is above 5000 nM.
`O=C(Nc1ccc2c(c1)OCO2)c1ccccn1`: the figures for the EC50 in data set [1] and in [2] were 500 nM and above 10000 nM, respectively. Moreover, the values for the Emax in data set [3] and in data set [6] were 50% and 90%, respectively.
